# Laboratory results from ChEMBL document CHEMBL1131169, “Efficacious, orally bioavailable thrombin inhibitors based on 3-aminopyridinone or 3-aminopyrazinone acetamide peptidomimetic templates” (J Med Chem, 1998).
# Columns and labels:
# [1] = Final plasma concentration after intravenous infusion; type: ADME, cell-free; conditions: read-out: Final plasma concentration
# [2] = in vitro anticoagulant potency (2x APTT) against Human plasma.; type: functional
# [3] = test system: Rattus norvegicus; assay: In vivo antithrombotic activity was measured after intravenous infusion (at 10 ug/kg/min) in rat FeCl3 arterial thrombosis model; 3/6; type: functional
# [4] = biological target: Prothrombin (Homo sapiens, UniProt P00734); assay: Inhibitory activity against thrombin (IIa) was determined
# [5] = biological target: Serine protease 1 (Homo sapiens, UniProt P07477); assay: Inhibitory activity against trypsin was determined
# Sequence of Serine protease 1 (P07477 whole entry): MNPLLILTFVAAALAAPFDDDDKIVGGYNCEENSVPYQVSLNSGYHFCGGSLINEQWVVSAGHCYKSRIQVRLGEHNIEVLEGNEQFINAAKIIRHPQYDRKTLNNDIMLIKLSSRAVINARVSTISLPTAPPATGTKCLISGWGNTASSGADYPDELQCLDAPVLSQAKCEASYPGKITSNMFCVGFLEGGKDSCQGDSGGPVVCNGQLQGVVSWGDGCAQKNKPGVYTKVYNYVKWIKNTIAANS
# [6] = Area under curve(AUC) value of the compound in dogs at 1 mg/kg dose upon oral administration; type: ADME, organism-based, Canis lupus familiaris; set-up: dose 1 mg/kg, route oral; conditions: dog, in vivo
# Summary of the method: (§1)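 Dogs dosed orally at 1 mg/kg, n = 2 per compound. Plasma drug levels were followed over time to give Cmax (μM), tmax (min), elimination t1/2 (min) and AUC (μM·h).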
# [7] = Maximum plasma concentration in dogs at 1 mg/kg dose upon oral administration; type: ADME, organism-based, Canis lupus familiaris; set-up: dose 1 mg/kg, route oral; conditions: dog; summary of the method: as §1
# [8] = time required for maximum concentration in dogs at 1 mg/kg dose upon oral administration; type: ADME, organism-based, Canis lupus familiaris; set-up: dose 1 mg/kg, route oral; conditions: dog, in vivo; summary of the method: as §1
# [9] = Half-life in dogs at 1 mg/kg dose upon oral administration; type: ADME, organism-based, Canis lupus familiaris; set-up: dose 1 mg/kg, route oral; conditions: dog, in vivo; summary of the method: as §1
# [10] = test system: Rattus norvegicus; assay: In vivo antithrombotic activity was measured after intravenous infusion (at 10 ug/kg/min) in rat FeCl3 arterial thrombosis model; 0/6; type: functional
# [11] = Area under curve(AUC) value of the compound; type: ADME
# [12] = Final plasma concentration after intravenous infusion at 5 ug/kg/min dose; type: ADME, cell-free; conditions: 0.005 mg/kg, read-out: Final plasma concentration
# [13] = test system: Rattus norvegicus; assay: In vivo antithrombotic activity was measured after intravenous infusion (at 10 ug/kg/min) in rat FeCl3 arterial thrombosis model; 0/9; type: functional
# [14] = test system: Rattus norvegicus; assay: In vivo antithrombotic activity was measured after intravenous infusion (at 5 ug/kg/min) in rat FeCl3 arterial thrombosis model;1/6; type: functional
# [15] = in vitro anticoagulant potency (2x APTT) against rat plasma.; type: functional
# [16] = Area under curve(AUC) value of the compound in dogs at 0.5 mg/kg dose upon oral administration; type: ADME, organism-based; set-up: dose 0.5 mg/kg, route oral; conditions: dog, in vivo
# Summary of the method: (§2)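 Oral dosing at 0.5 mg/kg in dogs (n = 4) with plasma levels followed over time. Reported as Cmax (μM), tmax (min), terminal t1/2 (min) and AUC (μM·h), each given as mean ± spread. The same dogs later received an iv crossover dose at 0.5 mg/kg to estimate oral bioavailability.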
# [17] = Maximum plasma concentration in dogs at 0.5 mg/kg dose upon oral administration; type: ADME, organism-based, Canis lupus familiaris; set-up: dose 0.5 mg/kg, route oral; conditions: dog; summary of the method: as §2
# [18] = time required for maximum concentration in dogs at 0.5 mg/kg dose upon oral administration; type: ADME, organism-based, Canis lupus familiaris; set-up: dose 0.5 mg/kg, route oral; conditions: dog, in vivo; summary of the method: as §2
# [19] = Half-life in dogs at 0.5 mg/kg dose upon oral administration; type: ADME, organism-based, Canis lupus familiaris; set-up: dose 0.5 mg/kg, route oral; conditions: dog, in vivo; summary of the method: as §2
# [20] = test system: Rattus norvegicus; assay: In vivo antithrombotic activity was measured after intravenous infusion (at 5 ug/kg/min) in rat FeCl3 arterial thrombosis model; 4/6; type: functional
smiles,measurement,setting,value
Cc1cc(N)nc(C)c1CNC(=O)Cn1c(C)cnc(NCCc2ccccc2)c1=O,concentration,[1],224 nM
same,2x APTT,[2],420 nM
same,Occlusions,[3],3
same,Ki,[4],0.35 nM
same,Ki,[5],1000 nM
Cc1nc(N)ccc1CNC(=O)Cn1c(C)cnc(N[C@@H](C)Cc2ccccc2)c1=O,Ki,[4],22 nM
same,Ki,[5],4800 nM
Cc1cnc(NCCc2ccccc2)c(=O)n1CC(=O)NCc1ccc(N)nc1,2x APTT,[2],2100 nM
same,Ki,[4],8.3 nM
same,Ki,[5],1200 nM
Cc1nc(N)ccc1CNC(=O)Cn1c(C)c(Cl)nc(NCCc2ccccc2)c1=O,2x APTT,[2],5470 nM
same,Ki,[4],7 nM
same,Ki,[5],2100 nM
Cc1nc(N)ccc1CNC(=O)Cn1c(C)cnc(NC(C)(C)Cc2ccccc2)c1=O,Ki,[4],24 nM
same,Ki,[5],2600 nM
Cc1nc(N)ccc1CNC(=O)Cn1c(C)cnc(N[C@H](C)Cc2ccccc2)c1=O,AUC,[6],1.85 µM·h
same,Cmax,[7],600 nM
same,concentration,[1],554 nM
same,Tmax,[8],0.417 h
same,half-life,[9],2.13 h
same,2x APTT,[2],350 nM
same,Occlusions,[10],0
same,Ki,[4],0.52 nM
same,Ki,[5],1500 nM
Cc1nc(N)ccc1CNC(=O)Cn1c(C)ccc(NS(=O)(=O)Cc2ccccc2)c1=O [L-374087],AUC,[11],4.42 µM·h
same,Cmax,[7],990 nM
same,concentration,[1],586 nM
same,concentration,[12],221 nM
same,Tmax,[8],1.25 h
same,half-life,[9],2.57 h
same,2x APTT,[2],210 nM
same,Occlusions,[13],0
same,Ki,[4],0.5 nM
same,Ki,[5],3200 nM
same,Occlusions,[14],1
same,2x APTT,[15],250 nM
Cc1nc(N)ccc1CNC(=O)Cn1c(C)cnc(NCCc2ccccc2)c1=O [L-375378],AUC,[16],11.2 µM·h
same,Cmax,[17],1960 nM
same,concentration,[1],445 nM
same,concentration,[12],238 nM
same,Tmax,[18],0.875 h
same,half-life,[19],3.85 h
same,2x APTT,[2],410 nM
same,Occlusions,[10],0
same,Ki,[4],0.8 nM
same,Ki,[5],1800 nM
same,Occlusions,[20],4
same,2x APTT,[15],380 nM
